Columns and labels:
[1] = target: T1, Dual specificity tyrosine-phosphorylation-regulated kinase 2 (Homo sapiens, UniProt Q92630); assay: Inhibition of recombinant human N-terminal GST-tagged DYRK2 expressed in Escherichia coli BL21(DE3) cells using KKISGRLSPIMTEQ-NH2 as substrate incubated for 15 mins in presence of [gamma-32P]ATP
T1 sequence (Q92630 whole entry): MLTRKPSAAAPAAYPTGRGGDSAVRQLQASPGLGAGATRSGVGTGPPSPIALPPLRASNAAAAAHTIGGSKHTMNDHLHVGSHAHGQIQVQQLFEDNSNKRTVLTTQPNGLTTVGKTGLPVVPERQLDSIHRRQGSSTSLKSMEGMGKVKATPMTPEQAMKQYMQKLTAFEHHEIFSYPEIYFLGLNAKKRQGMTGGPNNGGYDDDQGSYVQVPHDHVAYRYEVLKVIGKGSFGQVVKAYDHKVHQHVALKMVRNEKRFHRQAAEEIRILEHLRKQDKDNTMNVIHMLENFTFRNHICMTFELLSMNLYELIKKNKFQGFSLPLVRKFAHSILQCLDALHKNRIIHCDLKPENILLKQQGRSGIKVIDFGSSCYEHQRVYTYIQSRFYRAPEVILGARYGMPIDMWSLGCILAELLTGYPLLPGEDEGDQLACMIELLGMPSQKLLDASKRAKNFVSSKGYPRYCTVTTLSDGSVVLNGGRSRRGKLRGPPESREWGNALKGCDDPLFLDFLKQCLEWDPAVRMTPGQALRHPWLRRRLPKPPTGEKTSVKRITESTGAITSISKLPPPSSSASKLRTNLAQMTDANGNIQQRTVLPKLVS
In short: (§1)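 Purified recombinant kinase with 100 µM ATP. IC50 values are averages of at least two independent determinations.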

Casein kinase II [2] = target: Casein kinase II (Homo sapiens, UniProt P19784+P67870+P68400); assay: (§2) Inhibition of CK2 (unknown origin) using RRRDDDSDDD-NH2 as susbtrate incubated for 15 mins in presence of [gamma-32P]ATP; format: protein-complex assay
Sequence of Casein kinase II (Homo sapiens, UniProt P19784+P67870+P68400) (P67870 whole entry): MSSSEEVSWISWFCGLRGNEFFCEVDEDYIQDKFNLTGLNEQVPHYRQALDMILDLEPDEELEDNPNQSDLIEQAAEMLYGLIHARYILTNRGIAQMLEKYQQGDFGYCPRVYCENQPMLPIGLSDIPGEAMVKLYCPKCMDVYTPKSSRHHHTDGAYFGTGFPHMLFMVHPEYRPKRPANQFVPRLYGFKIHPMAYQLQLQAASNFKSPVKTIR
Sequence of Casein kinase II (Homo sapiens, UniProt P19784+P67870+P68400) (P68400 whole entry): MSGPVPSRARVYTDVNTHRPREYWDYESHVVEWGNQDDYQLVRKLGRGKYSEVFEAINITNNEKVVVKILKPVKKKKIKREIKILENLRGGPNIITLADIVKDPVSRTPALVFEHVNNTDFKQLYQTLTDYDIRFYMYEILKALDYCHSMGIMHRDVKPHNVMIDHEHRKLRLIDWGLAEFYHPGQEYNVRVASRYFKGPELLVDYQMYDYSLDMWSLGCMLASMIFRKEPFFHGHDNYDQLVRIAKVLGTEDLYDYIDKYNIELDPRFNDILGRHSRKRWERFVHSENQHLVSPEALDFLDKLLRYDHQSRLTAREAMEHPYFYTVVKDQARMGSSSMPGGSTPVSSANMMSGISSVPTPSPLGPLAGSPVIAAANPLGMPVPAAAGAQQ
Sequence of Casein kinase II (Homo sapiens, UniProt P19784+P67870+P68400) (P19784 whole entry): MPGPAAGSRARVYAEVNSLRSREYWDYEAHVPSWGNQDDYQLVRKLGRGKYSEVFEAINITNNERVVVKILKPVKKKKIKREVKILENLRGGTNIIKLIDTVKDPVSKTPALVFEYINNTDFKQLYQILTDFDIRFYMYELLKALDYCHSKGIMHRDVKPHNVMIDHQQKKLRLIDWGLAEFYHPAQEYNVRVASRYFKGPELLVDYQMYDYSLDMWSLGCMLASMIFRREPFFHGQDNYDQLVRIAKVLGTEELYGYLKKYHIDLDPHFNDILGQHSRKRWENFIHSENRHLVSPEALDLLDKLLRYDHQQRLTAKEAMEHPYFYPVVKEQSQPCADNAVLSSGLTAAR

[3] = target: Epidermal growth factor receptor (Homo sapiens, UniProt P00533); assay: Inhibition of EGFR (unknown origin) incubated for 15 mins in presence of [gamma-32P]ATP
Sequence of Epidermal growth factor receptor (P00533 whole entry): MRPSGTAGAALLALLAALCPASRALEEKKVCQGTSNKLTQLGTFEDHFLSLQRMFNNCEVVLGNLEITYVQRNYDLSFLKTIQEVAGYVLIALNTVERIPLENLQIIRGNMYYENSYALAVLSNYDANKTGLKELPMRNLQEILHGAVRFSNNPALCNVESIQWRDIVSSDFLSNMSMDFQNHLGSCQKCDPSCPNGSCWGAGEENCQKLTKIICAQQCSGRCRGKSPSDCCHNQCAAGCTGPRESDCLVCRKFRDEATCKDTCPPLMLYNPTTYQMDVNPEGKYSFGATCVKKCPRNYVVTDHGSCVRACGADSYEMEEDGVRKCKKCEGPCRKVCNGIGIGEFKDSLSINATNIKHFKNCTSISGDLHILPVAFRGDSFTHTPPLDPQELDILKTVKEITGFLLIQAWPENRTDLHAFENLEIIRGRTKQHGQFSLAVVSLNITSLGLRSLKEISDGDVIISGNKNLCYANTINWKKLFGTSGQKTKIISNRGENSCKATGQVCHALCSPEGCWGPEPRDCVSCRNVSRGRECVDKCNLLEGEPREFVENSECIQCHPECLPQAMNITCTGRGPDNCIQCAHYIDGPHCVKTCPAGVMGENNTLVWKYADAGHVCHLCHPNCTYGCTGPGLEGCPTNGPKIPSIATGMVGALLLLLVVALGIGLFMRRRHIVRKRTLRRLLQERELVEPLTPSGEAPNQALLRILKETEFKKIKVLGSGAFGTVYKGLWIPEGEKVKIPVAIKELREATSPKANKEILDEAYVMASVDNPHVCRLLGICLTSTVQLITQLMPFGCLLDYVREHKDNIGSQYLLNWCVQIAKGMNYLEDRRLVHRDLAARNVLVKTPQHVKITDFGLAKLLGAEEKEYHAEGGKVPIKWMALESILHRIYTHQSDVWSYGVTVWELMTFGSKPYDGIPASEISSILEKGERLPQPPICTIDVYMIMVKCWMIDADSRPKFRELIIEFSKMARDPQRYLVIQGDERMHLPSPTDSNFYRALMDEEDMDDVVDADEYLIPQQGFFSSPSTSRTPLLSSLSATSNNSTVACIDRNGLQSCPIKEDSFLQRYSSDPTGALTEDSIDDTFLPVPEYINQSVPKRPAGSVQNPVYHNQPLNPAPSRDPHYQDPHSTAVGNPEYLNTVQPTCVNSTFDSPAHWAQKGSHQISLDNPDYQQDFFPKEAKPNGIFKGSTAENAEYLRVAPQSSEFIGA
In short: (§3)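 Purified recombinant kinase assayed with 100 μM ATP. Values averaged from at least two independent determinations.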

[4] = target: T2, Dual specificity tyrosine-phosphorylation-regulated kinase 1A (Homo sapiens, UniProt Q13627); assay: Inhibition of recombinant human N-terminal His6-tagged DYRK1A catalytic domain expressed in Escherichia coli BL21(DE3) cells using KKISGRLSPIMTEQ-NH2 as substrate incubated for 15 mins in presence of [gamma-32P]ATP
[5] = target: Protein kinase C beta type (Homo sapiens, UniProt P05771); assay: Inhibition of PKCbeta (unknown origin) incubated for 15 mins in presence of [gamma-32P]ATP; in short: as §3
Sequence of Protein kinase C beta type (P05771 whole entry): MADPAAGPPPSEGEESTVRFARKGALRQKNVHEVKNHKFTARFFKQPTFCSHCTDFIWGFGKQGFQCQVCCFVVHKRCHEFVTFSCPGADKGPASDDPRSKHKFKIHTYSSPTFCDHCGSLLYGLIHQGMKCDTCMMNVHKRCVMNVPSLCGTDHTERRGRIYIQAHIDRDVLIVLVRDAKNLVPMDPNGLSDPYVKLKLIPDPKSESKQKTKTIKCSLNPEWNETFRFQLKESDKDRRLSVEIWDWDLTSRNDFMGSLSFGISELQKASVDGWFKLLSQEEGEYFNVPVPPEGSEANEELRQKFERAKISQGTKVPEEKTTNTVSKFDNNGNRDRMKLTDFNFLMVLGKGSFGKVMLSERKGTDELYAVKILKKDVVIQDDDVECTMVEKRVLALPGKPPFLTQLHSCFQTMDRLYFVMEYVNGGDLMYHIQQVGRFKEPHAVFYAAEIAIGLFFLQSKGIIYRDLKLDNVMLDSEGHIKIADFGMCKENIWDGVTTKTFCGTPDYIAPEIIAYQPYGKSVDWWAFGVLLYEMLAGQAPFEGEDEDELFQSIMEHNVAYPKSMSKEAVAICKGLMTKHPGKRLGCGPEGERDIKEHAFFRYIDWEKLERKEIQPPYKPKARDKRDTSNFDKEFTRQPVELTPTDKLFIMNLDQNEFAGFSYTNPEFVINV

[6] = target: Dual specificity tyrosine-phosphorylation-regulated kinase 1B (Homo sapiens, UniProt Q9Y463); assay: Inhibition of full length recombinant human GST-tagged DYRK1B expressed in insect cells using KKISGRLSPIMTEQ-NH2 as substrate incubated for 15 mins in presence of [gamma-32P]ATP
Sequence of Dual specificity tyrosine-phosphorylation-regulated kinase 1B (Q9Y463 whole entry, the tested form may be a part): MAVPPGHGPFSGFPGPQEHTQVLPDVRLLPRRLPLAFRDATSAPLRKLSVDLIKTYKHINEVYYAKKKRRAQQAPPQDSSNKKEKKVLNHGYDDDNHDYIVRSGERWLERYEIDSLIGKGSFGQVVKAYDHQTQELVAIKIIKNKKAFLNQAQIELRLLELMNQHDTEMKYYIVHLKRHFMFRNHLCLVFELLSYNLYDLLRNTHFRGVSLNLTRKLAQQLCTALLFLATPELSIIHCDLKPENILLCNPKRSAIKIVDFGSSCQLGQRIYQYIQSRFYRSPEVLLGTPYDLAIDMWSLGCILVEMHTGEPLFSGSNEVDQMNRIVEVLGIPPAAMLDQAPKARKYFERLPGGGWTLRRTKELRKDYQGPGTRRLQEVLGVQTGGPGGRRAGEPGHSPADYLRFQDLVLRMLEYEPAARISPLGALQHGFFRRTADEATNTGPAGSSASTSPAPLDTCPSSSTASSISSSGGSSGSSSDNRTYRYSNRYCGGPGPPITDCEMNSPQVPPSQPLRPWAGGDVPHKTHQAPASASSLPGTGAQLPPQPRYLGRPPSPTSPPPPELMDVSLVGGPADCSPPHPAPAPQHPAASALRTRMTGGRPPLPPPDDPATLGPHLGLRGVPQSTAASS

[7] = target: Dual specificity protein kinase CLK1 (Homo sapiens, UniProt P49759); assay: Inhibition of recombinant human GST-tagged CLK1 catalytic domain (129 to 484 residues) expressed in Escherichia coli using GRSRSRSRSRSRSRSR as substrate incubated for 15 mins in presence of [gamma-32P]ATP; in short: as §1
Sequence of Dual specificity protein kinase CLK1 (P49759 whole entry, the tested form may be a part): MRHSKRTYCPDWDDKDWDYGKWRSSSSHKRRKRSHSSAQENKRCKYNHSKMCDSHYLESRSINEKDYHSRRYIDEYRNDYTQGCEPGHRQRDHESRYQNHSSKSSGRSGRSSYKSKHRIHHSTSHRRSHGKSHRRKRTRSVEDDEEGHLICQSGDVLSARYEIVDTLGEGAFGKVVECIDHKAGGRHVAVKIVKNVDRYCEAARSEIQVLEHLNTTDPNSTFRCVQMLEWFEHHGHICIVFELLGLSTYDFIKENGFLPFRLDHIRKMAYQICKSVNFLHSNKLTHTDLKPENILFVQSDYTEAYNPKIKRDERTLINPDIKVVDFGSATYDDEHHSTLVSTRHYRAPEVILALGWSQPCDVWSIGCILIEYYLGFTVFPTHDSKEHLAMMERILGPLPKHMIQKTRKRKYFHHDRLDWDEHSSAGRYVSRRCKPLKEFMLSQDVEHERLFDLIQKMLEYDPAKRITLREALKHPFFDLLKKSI

[8] = Half life in rat plasma at 1 uM by LC-MS/MS analysis; format: ADME, cell-free
In short: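 Pooled heparinized rat plasma incubated with 1 μM compound at 37 °C, sampled at 0, 5, 15, 30, 60 and 120 min. Reaction stopped with 5 volumes cold acetonitrile containing internal standard. Remaining compound quantified by LC-MS/MS. Half-life given as mean of two experiments.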

Plasma = assay: Metabolic stability in rat plasma assessed as drug degradation at 1 uM after 120 mins by LC-MS/MS analysis; format: ADME, cell-free; conditions: 2 h
In short: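 Compound (1 µM) in pooled heparinised rat plasma at 37 °C, sampled at 0, 5, 15, 30, 60 and 120 min. Reaction stopped with 5 volumes of cold acetonitrile containing internal standard. Remaining compound was measured by LC-MS/MS; means of two experiments.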

Casein kinase II [9] = target: Casein kinase II (Homo sapiens, UniProt P67870+P68400+P19784); assay: as §2; format: protein-complex assay
Sequence of Casein kinase II (Homo sapiens, UniProt P67870+P68400+P19784) (P67870 whole entry): as the sequence (P67870 whole entry) above
Sequence of Casein kinase II (Homo sapiens, UniProt P67870+P68400+P19784) (P68400 whole entry): as the sequence (P68400 whole entry) above
Sequence of Casein kinase II (Homo sapiens, UniProt P67870+P68400+P19784) (P19784 whole entry): as the sequence (P19784 whole entry) above

[10] = Dissociation constant, pKa of compound; format: physicochemical
[11] = Growth inhibition of human U87MG cells after 4 days by MTT assay; format: functional, cell-based, U-87MG ATCC; conditions: U-87 MG, 96 h
[12] = target: T2, Dual specificity tyrosine-phosphorylation-regulated kinase 1A; assay: Inhibition of tetracycline-inducible EGFP-DYRK1A (unknown origin) expressed in HEK293 cells coexpressing full length human EGFP-tau protein assessed as reduction in tau-Thr212 phosphorylation incubated overnight by immunoblotting assay

| IC50 ([1]; read-out: IC50) [µM] | IC50 (Casein kinase II [2]) [µM] | IC50 ([3]; read-out: IC50) [µM] | IC50 [4] [µM] | IC50 [5] | IC50 [6] [µM] | IC50 [7] [µM] | half-life at 1 µM [8] [h] | Stability (Plasma) | IC50 ([5]; read-out: IC50) [µM] | IC50 [1] | IC50 (Casein kinase II [9]) | IC50 [3] | pKa [10] | IC50 [12] [µM] | Compound | IC50 [11] [µM] |
| --- | --- | --- | --- | --- | --- | --- | --- | --- | --- | --- | --- | --- | --- | --- | --- | --- |
| > 10 | > 10 | > 10 | 0.93 | Not Active | 6.7 | 3.9 | – | – | – | – | – | – | – | – | O=C1OCC/C1=C\c1ccc2c(c1)CCCO2 | – |
| > 10 | > 10 | > 10 | 1.08 | Not Active | 1.68 | 0.17 | – | – | – | – | – | – | – | – | CC1C/C(=C\c2ccc3ncsc3c2)C(=O)O1 (stereo not drawn) | – |
| 0.82 | > 10 | > 10 | 0.96 | Not Active | 2.17 | > 10 | > 2 | Stable | – | – | – | – | – | – | O=C1OCC/C1=C\c1ccc2c(c1)CCO2 | – |
| 1.5 | 2.4 | > 10 | 0.7 | – | 0.9 | 0.02 | – | – | > 10 | – | – | – | – | – | O=C1NC(=S)N/C1=C\c1ccc2ncsc2c1 | – |
| – | – | – | – | – | – | – | < 0.0833 | – | – | – | – | – | – | – | CCOC(=O)[C@H](Cc1ccccc1)NC(C)=O | – |
| – | > 10 | – | 1.2 | Not Active | 10.5 | 4.37 | – | – | – | Not Active | – | – | – | – | COc1ccc(/C=C2\CC(C)OC2=O)cc1 (stereo not drawn) | – |
| > 10 | – | – | 1.81 | Not Active | 3.8 | > 10 | – | – | – | – | Not Active | Not Active | – | – | COc1ccc(/C=C2\CCOC2=O)cc1 | – |
| > 10 | 0.22 | – | 0.25 | Not Active | 1.5 | 5.7 | – | – | – | – | – | Not Active | 5.8 | – | COc1ccc(/C=C2/SC(=S)NC2=O)cc1 | 9.5 |
| 2.04 | > 10 | > 10 | 0.88 | Not Active | 4.29 | > 10 | – | – | – | – | – | – | – | – | O=C1OCC/C1=C\c1ccc2c(c1)OCCO2 | – |
| – | – | – | – | – | – | – | – | – | – | – | – | – | – | – | COc1ccc2c(c1)[nH]c1c(C)nccc12 [HARMINE] | 7.2 |
| 1 | 0.1 | > 10 | 0.1 | – | 0.3 | 0.5 | – | – | > 10 | – | – | – | – | – | O=C1NC(=S)S/C1=C\c1ccc2c(c1)CCO2 | 5.6 |
| – | – | – | > 10 | – | – | – | – | – | – | – | – | – | – | – | COc1ccc(/C=C2\CC(=O)NC2=O)cc1 | – |
| 9.2 | 0.17 | – | 1.3 | Not Active | 5.2 | 3.6 | – | – | – | – | – | Not Active | – | – | COc1ccc(/C=C2\NC(=O)SC2=O)cc1 | – |
| 0.99 | > 10 | > 10 | 0.6 | Not Active | 2.63 | > 10 | – | – | – | – | – | – | – | – | O=C1OCC/C1=C\c1ccc2c(c1)OCO2 | – |
| – | – | – | – | – | – | – | 2.08 | – | – | – | – | – | – | – | COc1ccc([C@@H]2Sc3ccccc3N(CCN(C)C)C(=O)[C@@H]2OC(C)=O)cc1 [DILTIAZEM] | – |
| > 10 | > 10 | – | 1.1 | Not Active | 5.8 | 7.52 | – | – | – | – | – | Not Active | – | – | COc1ccc(/C=C2\CCCOC2=O)cc1 | – |
| – | – | – | 6.4 | Not Active | > 10 | 10 | – | – | – | Not Active | Not Active | – | 8.9 | – | COc1ccc(/C=C2\NC(=O)NC2=O)cc1 | – |
| 0.1 | 0.02 | > 10 | 0.03 | Not Active | 0.08 | 0.07 | – | – | – | – | – | – | – | 1.6 | O=C1NC(=O)/C(=C/c2ccc3nccnc3c2)S1 | 0.32 |

Reference: ChEMBL document CHEMBL3774321, “Systematic diversification of benzylidene heterocycles yields novel inhibitor scaffolds selective for Dyrk1A, Clk1 and CK2” (Eur J Med Chem, 2016)
